Data set [1] in a line: melting temperature; fluorescence melt of hairpins on a sequencing array, two-state fit, raised by 9.35 °C to match UV melts. Particulars: sodium 0.088 M. The method, boiled down: (§1)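 Library hairpins on a sequenced MiSeq flow cell carried annealed Cy3 and quencher oligos, and their Cy3 fluorescence was imaged in 50 mM Na-HEPES pH 8.0 with 25 mM NaCl, in 2.5 °C steps up to 60 °C. Signals were normalised to Cy3 before quenching and to control constructs. Melting temperature and folding enthalpy were obtained from bootstrapped two-state fits, combined by inverse-variance weighting across four replicates, and the fitted temperatures were then raised by 9.35 °C to match UV melts.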

Data set [2] in a line: folding enthalpy; higher = less favourable; fluorescence melt of hairpins on a sequencing array, two-state fit. Particulars: sodium 0.088 M. The method, boiled down: as §1

GTGGGTGGAAACACTCGC (.(.(((....))).).): the Tm in data set [1] came to 42 °C. The folding enthalpy in data set [2] was -24.7 kcal/mol.

GTGGGTGGAAACATCCAC ((((.((....)).)))): the Tm in data set [1] came to 53.5 °C. Moreover, the folding enthalpy in data set [2] was -32.4 kcal/mol.

Regarding GTGGGTGGAAACGCCCAC (((((.(....).))))), the Tm in data set [1] turned out to be 61.8 °C. In addition, the folding enthalpy in data set [2] is -40.3 kcal/mol.

On to GTGGGTGGAAACGCTCAC (((.(.(....).).))), for which, in data set [1], the Tm stood at 40.6 °C. Also, the folding enthalpy in data set [2] was -33 kcal/mol.

In the case of GTGGGTTCGAAAGAACAC (((..(((....)))))), the Tm in data set [1] worked out at 57.4 °C. In data set [2], the folding enthalpy is -27 kcal/mol.

As to GTGGTACGAAAGTAGCAC (((.(((....))).))), the Tm in data set [1] turned out to be 63.2 °C. For the same sequence, the folding enthalpy in data set [2] was -42 kcal/mol.

Consider GTGGTAGGAAACTGTCAC (((..((....))..))), for which the Tm in data set [1] stood at 32.9 °C. Moreover, in data set [2], the folding enthalpy is -17.3 kcal/mol.

GTGGTCCGAAAGGATCAC (((.(((....))).))): in data set [1], the Tm came out at 60.4 °C. Besides, the folding enthalpy in data set [2] is -41.1 kcal/mol.

Consider GTGGTCGAAAGACAGCAC ((((((....)))..))), for which the Tm in data set [1] is 40.6 °C. In data set [2], the folding enthalpy is -16.9 kcal/mol.

In the case of GTGGTCGGAAACGGTCAC (((..((....))..))), in data set [1], the Tm worked out at 44.2 °C. In data set [2], the folding enthalpy was -23 kcal/mol.

For the sequence GTGGTGAAAACCAC (((((....))))), the Tm in data set [1] came to 58 °C. Besides, the folding enthalpy in data set [2] was -27.3 kcal/mol.

GTGGTGGGAAACTGCCAC ((((..(....)..)))): in data set [1], the Tm turned out to be 49.1 °C. In addition, the folding enthalpy in data set [2] was -29.2 kcal/mol.

Consider GTGGTTCCGAAAGGACAC (((..(((....)))))), for which the Tm in data set [1] worked out at 40 °C. The folding enthalpy in data set [2] is -17.3 kcal/mol.

As for GTGGTTCGAAAGAACAC (((.(((....)))))), the Tm in data set [1] worked out at 47.8 °C. For the same sequence, the folding enthalpy in data set [2] is -16.8 kcal/mol.

As to GTGGTTGGAAACAACCAC (((((((....))))))), the Tm in data set [1] was 65.7 °C. In addition, the folding enthalpy in data set [2] was -44.5 kcal/mol.

GTGGTTGGAAACAATCGC (.(.(((....))).).): the Tm in data set [1] came to 35 °C. In data set [2], the folding enthalpy is -23.3 kcal/mol.

With GTGGTTGGAAACAGCTAC ((.(.((....)).).)), in data set [1], the Tm was 33.1 °C. In addition, the folding enthalpy in data set [2] is -23.3 kcal/mol.

As to GTGTAACGAAAGTTGCAC (((.(((....))).))), the Tm in data set [1] was 53.6 °C. In data set [2], the folding enthalpy is -33 kcal/mol.

As to GTGTAAGCGAAAGCTCAC (((..(((....)))))), the Tm in data set [1] is 44.9 °C. Also, the folding enthalpy in data set [2] is -19.3 kcal/mol.

For GTGTAAGGAAACTTACAC (((((((....))))))), in data set [1], the Tm amounted to 54.2 °C. For the same sequence, the folding enthalpy in data set [2] is -42.2 kcal/mol.

Turning to GTGTAATCGAAAGATCAC (((..(((....)))))), the Tm in data set [1] amounted to 33.8 °C. Moreover, the folding enthalpy in data set [2] is -23.9 kcal/mol.

For GTGTACCGAAAGGTCAC (((.(((....)))))), the Tm in data set [1] came to 53 °C. Besides, the folding enthalpy in data set [2] is -30.5 kcal/mol.

GTGTACCGAAAGGTGCAC (((.(((....))).))): the Tm in data set [1] amounted to 65.2 °C. The folding enthalpy in data set [2] is -34.1 kcal/mol.

For the sequence GTGTACGAAAGTACGCAC ((((((....)))..))), in data set [1], the Tm stood at 49.9 °C. In addition, in data set [2], the folding enthalpy is -14.5 kcal/mol.

Regarding GTGTACGAAAGTAGACAC ((((((....)))..))), in data set [1], the Tm turned out to be 40.8 °C. In addition, the folding enthalpy in data set [2] was -22.7 kcal/mol.

Turning to GTGTACGAAAGTAGCCAC ((((((....)))..))), in data set [1], the Tm worked out at 31.9 °C. In addition, the folding enthalpy in data set [2] is -14.2 kcal/mol.

Regarding GTGTACGAAAGTATGCAC ((((((....)))..))), in data set [1], the Tm is 35.6 °C. Besides, the folding enthalpy in data set [2] was -17.7 kcal/mol.

GTGTACGGAAACGCACAC ((((.((....)).)))): the Tm in data set [1] is 49.1 °C. In data set [2], the folding enthalpy is -38.1 kcal/mol.

Regarding GTGTACGGAAACGTACAC (((((((....))))))), in data set [1], the Tm stood at 67.2 °C. Moreover, the folding enthalpy in data set [2] was -33.6 kcal/mol.

With GTGTACGGAAACGTACGC (.(((((....))))).), the Tm in data set [1] was 55.1 °C. Besides, the folding enthalpy in data set [2] is -20.6 kcal/mol.

The record behind these values is the array DNA melting data of Ke et al. (doi:10.1101/2024.01.08.574731).
